High-throughput results: PubChem, Sanford-Burnham Center for Chemical Genomics
LMPTP block: LMPTP phosphatase inhibitors, primary screen, biochemical, fluorescence intensity, uHTS. Low molecular weight phosphotyrosine protein phosphatase (Homo sapiens), P24666. recombinant LMPTP-A, OMFP fluorogenic substrate. inhibition, % at 20 µM. 360,000 tested, 0.22% active. AID 651560, 2012;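 active means compounds that cut the enzyme signal by at least half of the control window in the single-dose screen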;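 further: plate controls were DMSO wells with enzyme plus substrate for no effect and substrate without enzyme for full effect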
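Material: LMPTP-A; amount: 0.625 nM enzyme; doses: single 20 µM dose; times: reaction 50 min, room temperature, dark; technique: fluorescence intensity of OMFP turnover product; benchmarks: no-enzyme and uninhibited controls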
SUMO1-SIM PPI: modulators of SUMO1 protein-protein interactions, primary screen, biochemical, uHTS; Small ubiquitin-related modifier 1 (Homo sapiens), P63165; SUMO1 binding to a labelled peptide, TR-FRET, 1 h; inhibition, % at 20 µM; 360,000 tested, 0.33% active; AID 602429, 2012; in the data active means inhibition above about 37%
HKDC1 inh: HKDC1 hexokinase inhibitors, primary screen, biochemical, fluorescence, uHTS; Q2TB90; recombinant HKDC1, G6PDH/diaphorase resazurin coupled fluorescence; inhibition, % at 20 µM; 340,000 tested, 0.16% active; AID 493160, 2011;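 active means inhibition above about 35% when tested at 20 µM, limit read from the data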;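 further: plate controls were DMSO wells with enzyme for no effect and DMSO wells lacking enzyme for full effect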
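Test system: HK5 enzyme. Quantity: 5 µg/mL HK5 final. Reagent: glucose and ATP substrates. Schedule: 90 min reaction incubation at room temperature, dark. Technique: resazurin-to-resorufin fluorescence via G6PDH and diaphorase coupling, 525/613 nm. Control set: DMSO wells with and without enzyme mix.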
STEP block: STEP phosphatase inhibitors, primary screen, biochemical, fluorescence intensity, uHTS | Tyrosine-protein phosphatase non-receptor type 5 (Homo sapiens), P54829 | recombinant STEP, OMFP fluorogenic substrate | inhibition, % at 20 µM | 360,000 tested, 0.25% active | AID 588621, 2011;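 active means inhibition at 20 µM, scaled per plate between control wells, above about 37%, limit read from the data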;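 further: 0% = DMSO with enzyme and substrate and 100% = substrate only without enzyme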
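Material: STEP (striatal-enriched tyrosine phosphatase) enzyme, cell-free | Medium: 50 mM Bis-Tris pH 6.0 with 2.5 mM DTT and 0.005% Tween 20 | Read-out: Percent inhibition scaled to no-enzyme and uninhibited-enzyme controls, plate-pattern corrected | Signal: Fluorescence read at 480 nm ex / 540 nm em | Times: 20 min reaction, room temperature, in the dark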
Scp1 inh: Scp-1 phosphatase inhibitors, primary screen, biochemical, colorimetric, uHTS; Carboxy-terminal domain RNA polymerase II polypeptide A small phosphatase 1 (Homo …; Recombinant Scp1, phosphopeptide, malachite green phosphate absorbance; inhibition, % at 20 µM; 340,000 tested, 0.88% active; AID 493091, 2011;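 active means inhibition above about 50% at 20 µM, limit read from the data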;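 further: plate controls were DMSO wells with enzyme for no effect and wells lacking enzyme for full effect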
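System: truncated SCP-1 phosphatase (76-261aa); medium: Tris acetate buffer pH 5.5 with MgCl2 and Tween-20; incubation: 45 min room-temperature reaction, 5 min colour, 30 min stabiliser; compound: single 20 µM dose, 1% DMSO; reagent: Phosphorylated 17-residue peptide substrate; read-out: % inhibition at 20 µM; technique: colorimetric free-phosphate detection, absorbance 630 nm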
DNMT1 block: human DNMT1 methyltransferase inhibitors, primary screen, biochemical, molecular beacon, fluorescence, HinP1I cleavage, uHTS | DNA (cytosine-5)-methyltransferase 1 (Homo sapiens), P26358 | inhibition (reported as % activation of signal), % at 10 µM | 360,000 tested, 0.83% active | AID 588458, 2011; in the data active means inhibition above about 50%
* marks the source's active call; other numbers are inactive results; · = no result shown. Rows were chosen to be rich in hits. Some 1.8% of all compounds tested hit in one or more screens of this group.

SMILES	LMPTP block	SUMO1-SIM PPI	HKDC1 inh	STEP block	Scp1 inh	DNMT1 block
N#Cc1c(NC(=O)c2ccccc2Cl)n(Cc2ccccc2)c2nc3ccccc3nc12	12	56*	8	1	-1	54*
O=C(N/N=C/c1ccc2c(c1)OCO2)c1sc2cccc(Cl)c2c1Cl	1	-3	-6	0	-7	35
COc1ccc(-c2cc(C#N)nc(N3CCNCC3)n2)cc1	16	3	-4	2	-3	79*
NC(=S)N=Nc1c(O)n(CC(=O)Nc2ccccc2)c2ccccc12	1	-3	1	0	0	5
Cc1noc(C)c1NC(=O)N(C)C[C@H]1Oc2ccc(NC(=O)c3ccncc3)cc2C(=O)N([C@H](C)CO)C[C@@H]1C	-3	3	-1	-4	68*	9
Cc1ccc(S(=O)(=O)N2[C@@H](c3ccc(Br)cc3)C(C(=O)O)=CC[C@H]2c2cccs2)cc1	0	10	6	6	-8	6
COc1cccc(OC)c1-c1nn2c(-c3cc(-c4ccccc4)n[nH]3)nnc2s1	56*	-2	44*	4	90*	17
CCn1c(=O)c2cc(C(=O)Nc3ccc(OC)cc3OC)sc2c2ccccc21	3	8	-3	1	-6	49
O=c1ccc2[n+]([O-])c3ccc(O)cc3oc-2c1	3	2	8	11	31	58*
CCOC(=O)C1CCN(c2nc(N)c3c(N)nc(SCC(=O)O)cc3c2C#N)CC1	23	60*	26	22	102*	75*
O=C(O)C1C2C=CC(O2)C1C(=O)NCCC1=CCCCC1 (centres undefined)	-2	4	3	7	38	53*
CC[n+]1c(/C=C/c2ccc(OC(C)=O)c(OC)c2)ccc2ccccc21	1	-44	6	-1	55*	-4
COc1ccc(/C(C)=N/Nc2ccccc2Cl)c(O)c1	0	58*	3	9	27	22
CCCOc1ccc(C(=O)NC(=S)N2CCN(c3ncc4c(=O)c(C(=O)O)cn(CC)c4n3)CC2)cc1	70*	12	·	7	·	6
O=c1cc2oc3cc(O)c(O)cc3c(-c3ccccc3[N+](=O)[O-])c-2cc1O	90*	27	19	22	5	-5
C=CCNC(=O)c1cc2c(=O)n3cccc(C)c3nc2s1	-1	-27	4	1	13	5
CCn1cc(C(=O)O)c(=O)c2cc(F)c(N3CCN(C(=S)NC(=O)c4ccccc4C)CC3)cc21	64*	11	-3	4	-16	0
COc1cc2nc(CN3CCN(S(=O)(=O)c4ccccc4[N+](=O)[O-])CC3)[nH]c(=O)c2cc1OC	-1	-3	·	2	·	-3
CC(=O)Nc1cccc(-c2ccnc3c2CC(C)(C(=O)NCc2cccs2)O3)c1 (centres undefined)	1	5	·	2	·	-5
COc1cc(/C=C2\CCc3c2nc2ccccc2c3C(=O)O)cc(OC)c1OC	8	48*	11	42*	71*	97*
Nc1nc(-c2ccc(Br)cc2)cs1	-1	-11	3	0	-8	-7
CCN(CC)C(=O)C1=C(C)N(Cc2ccc(OC)cc2)C(=O)C(CC(=O)NCCc2ccccn2)C1 (centres undefined)	-1	3	·	-4	·	6
C/C(=N\NC(=O)c1nnn(-c2nonc2N)c1CSc1ccc(C)cc1)c1cccnc1	-1	2	·	2	·	-3
CCOC(=O)C1=C(O)c2ccccc2C(=O)/C1=C\c1ccc(C)cc1	1	7	67*	3	2	-11
C/C(=N\NC(=O)c1ccc([N+](=O)[O-])cc1)c1c(O)cc(C)oc1=O	-1	-7	-7	-5	-6	1
Cc1cccc(-c2nnn3c2nc(NCCc2ccc(S(N)(=O)=O)cc2)c2ccccc23)c1	40	-17	-4	0	3	42
CCc1ccc([C@@H]2CC=C(C(=O)O)[C@H](c3ccc(C(C)(C)C)cc3)N2S(=O)(=O)c2ccc(C)cc2)cc1	5	21	9	-3	-17	45
